Screening data from PubChem BioAssay.
This is a sample that favours compounds with a hit; in the whole collection about 2% have one here.
dFosB activator – activators of mouse delta FosB homodimer. P13346. purified delta FosB, TAMRA-CDK5 oligo fluorescence polarization; percent of positive-control signal above neutral wells. activation, % at 25 µM. 340,000 tested, 0.99% active. AID 493131;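 active means mean activation above about 17%, with every replicate also reaching it, limit read from the data, passing the limit was not always enough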
SR-BI DiI-HDL act – activators of SR-BI mediated HDL lipid uptake; 320,000 tested, 0.096% active; CHO ldlA[mSR-BI] cells, DiI-HDL uptake fluorescence, 3 h; 100 = double the neutral-control signal; activation, % at 12.5 µM;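 active means mean replicate activation of at least 60% and every replicate at or above 60%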;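 further: 0% = median plate neutral-control signal and 100% = twice that signal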
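Material: SR-BI-overexpressing, LDLR-lacking CHO cells | Dosing: Single compound concentration, delivered by pin transfer | Probe or stimulus: Labelled HDL, 10 µg/mL | Signal: Bottom-read cell fluorescence after medium removal, ex 550/em 595 nm | Schedule: 3 h, 37 °C | Evaluation: HDL uptake via cellular fluorescence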
SR-BI HDL uptake – blocks mouse SR-BI lipid uptake from DiI-HDL; AID 488896; Q61009; inhibition, % at 12.5 µM; ldlA[mSR-BI] CHO cells, DiI-HDL uptake fluorescence, 3 h; 320,000 tested, 0.96% active;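 active means mean replicate inhibition of at least 70% and a set share of replicates each scoring 70 or more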;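 further: 0% = median of neutral control wells and 100% = median of positive control wells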
CDK5 inh – CDK5/p35 (human) kinase inhibition; Q00535+Q15078; Recombinant CDK5/p35, ADP-Glo luminescence, 60 min; inhibition, % at 10 µM; 330,000 tested, 0.01% active; AID 488839;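 active means highest replicate inhibition of at least 50% and at least 75% of replicates reaching 50%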;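 further: plate controls were DMSO neutral control for no effect and GW8510 at 10 µM for full effect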
Target sequence (Q00535 whole entry, looked up): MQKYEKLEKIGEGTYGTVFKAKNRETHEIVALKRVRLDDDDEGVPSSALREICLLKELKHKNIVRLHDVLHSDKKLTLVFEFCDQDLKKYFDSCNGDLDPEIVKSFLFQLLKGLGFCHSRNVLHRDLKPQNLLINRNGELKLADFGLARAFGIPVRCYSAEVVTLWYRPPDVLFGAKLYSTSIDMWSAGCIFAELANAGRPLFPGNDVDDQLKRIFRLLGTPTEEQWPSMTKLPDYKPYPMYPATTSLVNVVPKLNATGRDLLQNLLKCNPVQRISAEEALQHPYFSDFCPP
Target sequence (Q15078 whole entry, looked up): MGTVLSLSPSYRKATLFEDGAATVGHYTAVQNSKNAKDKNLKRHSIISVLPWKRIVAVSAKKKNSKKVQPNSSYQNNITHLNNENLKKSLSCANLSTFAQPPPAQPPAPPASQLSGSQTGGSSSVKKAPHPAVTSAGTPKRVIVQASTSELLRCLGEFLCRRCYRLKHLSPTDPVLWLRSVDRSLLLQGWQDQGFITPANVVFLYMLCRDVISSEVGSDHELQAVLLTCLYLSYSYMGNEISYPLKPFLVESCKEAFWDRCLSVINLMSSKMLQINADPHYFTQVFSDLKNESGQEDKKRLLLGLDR
* hit, by the source's call; ? = inconclusive; / = no result shown.

SMILES	dFosB activator	SR-BI DiI-HDL act	SR-BI HDL uptake	CDK5 inh
CCc1cccc(C)c1NC(=S)NCC1CCN(c2ccc(OC)cc2)C1 (stereo not drawn)	-4	-83	83*	-9
COc1ccc(-c2cc(C(F)(F)F)n3nc(C(=O)Nc4c(C)n(C)n(-c5ccccc5)c4=O)cc3n2)cc1	-6	-80	80*	1
CCOc1ccc(-c2nnn(CC(=O)NCc3ccc(OC)cc3)n2)cc1OCC	29*	-28	28	1
CN1C(=O)C(C)(C)c2cc(S(=O)(=O)NCC3CCC(C(=O)NCc4ccccc4)CC3)ccc21 (stereo not drawn)	-1	-25	25	2
COc1cc(/C=C/C(=O)c2ccc3c(c2)OCCO3)cc(OC)c1OC	-3	-72	72*	3
O=C(CCSCCC(=O)NN=Cc1ccc(F)cc1)NN=Cc1ccc(F)cc1	-16	-82	82*	0
COc1ccccc1C1CC(c2ccc(Br)cc2)=NN1C(=O)c1cccnc1 (stereo not drawn)	-3	-74	74*	1
CCOc1cc2[nH]c(=S)n(C3CCN(Cc4ccccc4)CC3)c(=O)c2cc1OCC	-6	-75	75*	-1
CCCn1c(Sc2nnnn2-c2ccccc2)n[nH]c1=O	-5	80*	-80	-1
COc1ccc(-c2nc(CCl)cs2)cc1OC	0	15	-15	1
Cc1cccc(NC(=O)c2ccc(NC(=O)c3ccccc3Br)cc2)c1	?	-72	72*	-1
CCCCCCCCCCOC(=O)Cn1c(COc2ccccc2)[n+](C)c2ccccc21	35*	14	-14	1
CCOC(=O)c1c(N)sc(C(=O)OC)c1C	-9	-9	9	-2
Cc1cccc2sc(NC(=O)C3CC3)nc12	-1	-5	5	0
CCOC(=O)c1ccc(Nc2nc(N)c3cc(OC)c(OC)cc3n2)cc1	37*	3	-3	0
Cc1cc(C)cc(C(=O)NCCC(=O)N2CCC3(CC2)NCCc2[nH]cnc23)c1	-6	12	-12	-1
Cc1nc(Nc2ccc(Cl)c(Cl)c2)sc1C(=O)Nc1ccccc1	-15	-42	42	1
CCC(C(=O)NC1C(=O)N2C(C(=O)O)=C(CSc3nnc(C)s3)CSC12)c1ccccc1 (stereo not drawn)	-4	74*	-74	0
C#CCN1C=CC(=O)[C@@H](OC(=O)Nc2ccc(C)cc2)[C@H]1c1ccccc1Br	-5	14	-14	2
CNC(=S)N(CCCN(C)C)Cc1cc2cc3c(cc2[nH]c1=O)OCCO3	4	-16	16	0
COCCCNc1nc(-c2ccncc2)nc2ccccc12	-29	-75	75*	0
Fc1ccc(C2=Nc3cccc4cccc(c34)N2)cc1	13	36	-36	1
CCn1c(SCC(=O)c2ccc(O)c(O)c2)nnc1-c1ccc(C)cc1	-9	-5	5	-2
CCc1ccc(C(=O)COC(=O)c2cc([N+](=O)[O-])ccc2N2CCOCC2)cc1	1	-81	81*	1
CCCCOc1cccc(C(=O)NC(=S)Nc2cccc(NC(=O)c3ccccc3Cl)c2)c1	-2	-59	59	1
SMILES	dFosB activator	SR-BI DiI-HDL act	SR-BI HDL uptake	CDK5 inh
Cc1ccc(-c2cc(C(=O)N/N=C/c3c[nH]c4ccccc34)n[nH]2)o1	-3	-16	16	3
CC(C)N=C(N)N=C(N)Nc1ccc(Cl)cc1	-7	7	-7	-3
CCOC(=O)C1=C(CP(=O)(c2ccccc2)c2ccccc2)NC(=O)NC1c1ccc(OC)cc1 (stereo not drawn)	-13	6	-6	-3
COc1cc2sc(-c3ccc(S(C)(=O)=O)cc3)c(-c3ccc4c(c3)OCO4)c2cc1OC	8	-83	83*	-1
CCCCNC(=O)Cn1c(=O)c2c(ncn2CC)n(Cc2ccccc2)c1=O	-3	/	/	2
Cc1cc(NC(=O)c2ccccc2F)n(-c2nc3ccccc3[nH]2)n1	-9	-76	76*	-1
Cc1[nH]c2ccccc2c1/C=N/NC(=O)Nc1ccccc1	-4	-39	39	-1
Cc1ccc(NC(=S)c2nc3ccccc3[nH]2)c(C)c1	3	-62	62	-1
CCOc1ccc(NC(=O)CN2CCN(CC(=O)Nc3ccc(F)cc3)CC2)cc1	-2	-53	53	0
